Measured values taken from ChEMBL document CHEMBL3352730, “Synthesis and effects on cell viability of flavonols and 3-methyl ether derivatives on human leukemia cells” (Eur J Med Chem, 2014).
Active and inactive are the calls of the source. The rule behind the calls is not given here.

What was measured:
[1] = test system: HL-60; test: Induction of apoptosis in human HL60 cells assessed as pro-caspase-6 cleavage by Western blotting method; format: functional, cell-based
Procedure, shortened: (§1)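 Cells were exposed to a range of compound concentrations and harvested at 24 h. Lysates were immunoblotted for caspase proforms and cleaved forms, and for Bcl-2 family proteins.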

[2] = test system: HL-60; test: Induction of cell cycle arrest in human HL60 cells assessed as accumulation at subG1 phase at 10 uM after 12 hrs by propidium iodide staining based flow cytometry (reference value: 6.1 +/- 0.5%); format: functional
[3] = test system: HL-60; test: Induction of apoptosis in human HL60 cells assessed as pro-caspase-7 cleavage by Western blotting method; format: functional, cell-based; procedure, shortened: as §1
[4] = test system: U-937; test: Induction of cell cycle arrest in human U937 cells assessed as accumulation at S phase at 10 uM after 48 hrs by propidium iodide staining based flow cytometry (reference value: 18.9 +/- 0.2%); format: functional
[5] = test system: MOLT-3; test: Induction of apoptosis in human MOLT3 cells assessed as pro-caspase-8 cleavage by Western blotting method; format: functional, cell-based; procedure, shortened: as §1
[6] = test system: HL-60; test: Induction of cell cycle arrest in human HL60 cells assessed as accumulation at subG1 phase at 10 uM after 24 hrs by propidium iodide staining based flow cytometry (reference value: 3.4 +/- 0.3%); format: functional
[7] = test system: HL-60; test: Induction of cell cycle arrest in human HL60 cells assessed as accumulation at G2/M phase at 1 uM after 24 hrs by propidium iodide staining based flow cytometry (reference value: 22.5 +/- 0.9%); format: functional
[8] = test system: U-937; test: Induction of apoptosis in human U937 cells assessed as increase in caspase 9 activity using LEHD-pNA substrate at 10 uM after 24 hrs; format: functional, cell-based
Procedure, shortened: (§2)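 Cells were given 10 µM for 24 h. Lysates were assayed for cleavage of DEVD-pNA (caspase-3/7), IETD-pNA (caspase-8) and LEHD-pNA (caspase-9). Results are expressed as fold over control, from three independent experiments in triplicate.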

[9] = test system: U-937; test: Induction of cell cycle arrest in human U937 cells assessed as accumulation at G1 phase at 1 uM after 48 hrs by propidium iodide staining based flow cytometry (reference value: 51.9 +/- 0.9%); format: functional
[10] = test system: HL-60; test: Induction of apoptosis in human HL60 cells assessed as pro-caspase-9 cleavage by Western blotting method; format: functional, cell-based; procedure, shortened: as §1
[11] = test system: HL-60; test: Induction of cell cycle arrest in human HL60 cells assessed as accumulation at G2/M phase at 10 uM after 48 hrs by propidium iodide staining based flow cytometry (reference value: 17.9 +/- 0.7%); format: functional
[12] = test system: HL-60; test: Induction of cell cycle arrest in human HL60 cells assessed as accumulation at subG1 phase at 10 uM after 48 hrs by propidium iodide staining based flow cytometry (reference value: 3.7 +/- 0.1%); format: functional
[13] = Cytotoxicity against human HL60 cells after 72 hrs by MTT assay; format: functional, cell-based; settings: HL-60, 72 h
Procedure, shortened: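 MTT colorimetric assay with 72 h continuous exposure. IC50 was fitted per experiment by non-linear regression. Values are means with SE from at least three independent experiments, each run in triplicate.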

[14] = test system: U-937; test: Induction of cell cycle arrest in human U937 cells assessed as accumulation at G2/M phase at 3 uM after 12 hrs by propidium iodide staining based flow cytometry (reference value: 24.2 +/- 1.2%); format: functional
[15] = test system: U-937; test: Induction of cell cycle arrest in human U937 cells assessed as accumulation at G1 phase at 3 uM after 24 hrs by propidium iodide staining based flow cytometry (reference value: 49.8 +/- 1.5%); format: functional
[16] = test system: U-937; test: Induction of cell cycle arrest in human U937 cells assessed as accumulation at S phase at 3 uM after 12 hrs by propidium iodide staining based flow cytometry (reference value: 20.5 +/- 0.8%); format: functional
[17] = test system: U-937; test: Induction of cell cycle arrest in human U937 cells assessed as accumulation at G2/M phase at 1 uM after 12 hrs by propidium iodide staining based flow cytometry (reference value: 24.2 +/- 1.2%); format: functional
[18] = test system: HL-60; test: Induction of cell cycle arrest in human HL60 cells assessed as accumulation at S phase at 10 uM after 24 hrs by propidium iodide staining based flow cytometry (reference value: 17.9 +/- 0.6%); format: functional
[19] = test system: HL-60; test: Induction of cell cycle arrest in human HL60 cells assessed as accumulation at G1 phase at 10 uM after 12 hrs by propidium iodide staining based flow cytometry (reference value: 57.2 +/- 0.9%); format: functional
[20] = test system: U-937; test: Induction of Bid processing in human U937 cells by Western blotting method
[21] = test system: U-937; test: Induction of apoptosis in human U937 cells assessed as pro-caspase-4 processing by Western blotting method; format: functional, cell-based; procedure, shortened: as §1
[22] = test system: HL-60; test: Induction of apoptosis in human HL60 cells assessed as increase in caspase 3/7 activity DEVD-pNA substrate at 10 uM after 24 hrs; format: functional; procedure, shortened: as §2
[23] = test system: U-937; test: Induction of cell cycle arrest in human U937 cells assessed as accumulation at G1 phase at 3 uM after 48 hrs by propidium iodide staining based flow cytometry (reference value: 51.9 +/- 0.9%); format: functional
[24] = test system: HL-60; test: Induction of apoptosis in human HL60 cells in presence of 10 uM MEK1/2 inhibitor PD98059 after 24 hrs by propidium iodide staining based flow cytometry; format: functional
[25] = test system: U-937; test: Induction of cell cycle arrest in human U937 cells assessed as accumulation at G2/M phase at 1 uM after 48 hrs by propidium iodide staining based flow cytometry (reference value: 19.1 +/- 1.1%); format: functional
[26] = test system: HL-60; test: Induction of apoptosis in human HL60 cells at 30 uM after 24 hrs by propidium iodide staining based flow cytometry (reference value: 3.8 +/- 0.6%); format: functional
[27] = test system: MOLT-3; test: Induction Bax cleavage in human MOLT3 cells at 3 uM by Western blotting method; format: functional, cell-based; procedure, shortened: as §1
[28] = test system: HL-60; test: Induction of apoptosis in human HL60 cells in presence of 10 uM MEK1/2 inhibitor U0126 after 24 hrs by propidium iodide staining based flow cytometry; format: functional
[29] = test system: HL-60; test: Induction of cell cycle arrest in human HL60 cells assessed as accumulation at S phase at 1 uM after 48 hrs by propidium iodide staining based flow cytometry (reference value: 15.3 +/- 0.1%); format: functional
[30] = test system: HL-60; test: Induction of cell cycle arrest in human HL60 cells assessed as accumulation at subG1 phase at 1 uM after 12 hrs by propidium iodide staining based flow cytometry (reference value: 6.1 +/- 0.5%); format: functional
[31] = test system: U-937; test: Induction of apoptosis in human U937 cells assessed as pro-caspase-9 processing at 3 and 10 uM after 6 to 24 hrs by immunoblotting method; format: functional, cell-based
Procedure, shortened: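 Kinetic and dose-response experiment: cells were treated with the indicated concentrations and harvested at the indicated times. Pro-caspase-8 and -9 cleavage was detected by immunoblotting with antibodies that bind both the proenzyme and the cleaved fragments.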

[32] = test system: HL-60; test: Induction of apoptosis in human HL60 cells assessed as increase in caspase 8 activity using IETD-pNA substrate at 10 uM after 24 hrs; format: functional; procedure, shortened: as §2
[33] = test system: HL-60; test: Induction of cell cycle arrest in human HL60 cells assessed as accumulation at G2/M phase at 10 uM after 12 hrs by propidium iodide staining based flow cytometry (reference value: 18.5 +/- 0.5%); format: functional
[34] = test system: HL-60; test: Induction of cell cycle arrest in human HL60 cells assessed as accumulation at G1 phase at 1 uM after 12 hrs by propidium iodide staining based flow cytometry (reference value: 57.2 +/- 0.9%); format: functional

With O=c1c(O)c(-c2ccc(Br)cc2)oc2ccccc12 the Activity [1] was “Active”, the Activity [2] was 8.9% and the Activity [3] was “Active”. The Activity [4] was 11.9%, the Activity [5] was “Active” and the Activity [6] was 20.4%. For the same molecule, the Activity [7] was 22.5%, the Activity [8] was “Active” and the Activity [9] was 49%. For the same molecule, the Activity [10] was “Active”, the Activity [11] was 5.5% and the Activity [12] was 56.7%. For the same molecule, the IC50 [13] was 3.3 µM, the Activity [14] was 23.9% and the Activity [15] was 42.3%. For the same molecule, the Activity [16] was 22.4%, the Activity [17] was 25.1% and the Activity [18] was 24.1%. The Activity [19] was 58.2%, the Activity [20] was “Active” and the Activity [21] was “Active”. The “fold change (FC)” value [22] was 4.5, the Activity [23] was 38.5% and the “fold change (FC)” value [24] was 2. The Activity [25] was 19.9%, the Activity [26] was 51.8% and the Activity [27] was “Active”. The “fold change (FC)” value [28] was 2, the Activity [29] was 15.5% and the Activity [30] was 5.6%. The Activity [31] was “Active”, the “fold change (FC)” value [32] was 1.7 and the Activity [33] was 13.4%. For the same molecule, the Activity [34] was 56.2%.
